# Laboratory results: ChEMBL document CHEMBL1138180, “Design and synthesis of new tetrazolyl- and carboxy-biphenylylmethyl-quinazolin-4-one derivatives as angiotensin II AT1 receptor antagonists” (J Med Chem, 2006)
# Active and inactive are the calls of the source. The calls are words filed in the database; no cut-off is given here.
# How the values were obtained:
# Rattus norvegicus [1] = assay: Reduction of the systolic blood pressure in normotensive Sprague-Dawley rat at 3 mg/kg, ip; format: functional, organism-based; design: dose 3 mg/kg; settings: Artery
# Method in brief: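 Normotensive male rats (230-250 g), n = 6 per group, given a single ip dose of 3 mg/kg in 0.1 mL DMSO, with a DMSO vehicle control. Systolic BP measured 2 h later by tail-cuff in conscious, cage-acclimatized rats in a 31-32 °C chamber. Mean % reduction versus control reported; ANOVA/LSD.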
# [2] = target: T1, Type-1 angiotensin II receptor (Homo sapiens) (UniProt P30556); assay: Displacement of [125I]-Sar(1)Ile(8)-Ang 2 from human AT1 receptor in CHO cells; format: cell-based
# T1 sequence (whole entry): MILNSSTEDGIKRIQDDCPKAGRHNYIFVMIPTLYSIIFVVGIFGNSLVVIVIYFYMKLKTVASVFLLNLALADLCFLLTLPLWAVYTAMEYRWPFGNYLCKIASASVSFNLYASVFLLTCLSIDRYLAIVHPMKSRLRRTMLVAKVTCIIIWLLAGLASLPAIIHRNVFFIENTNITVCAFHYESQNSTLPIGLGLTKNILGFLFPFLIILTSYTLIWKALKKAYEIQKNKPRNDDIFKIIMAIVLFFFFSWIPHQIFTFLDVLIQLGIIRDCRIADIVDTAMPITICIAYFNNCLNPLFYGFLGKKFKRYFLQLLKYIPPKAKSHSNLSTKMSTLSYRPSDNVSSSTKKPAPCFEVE
# Method in brief: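 Membranes from CHO cells stably expressing human AT1 receptor, in 50 mM Tris-HCl pH 7.4 with 100 mM NaCl, 6 mM MgCl2 and 0.1% BSA. ~50 µg protein incubated 1 h at room temperature with 0.15 nM 125I-Sar1Ile8-Ang II, with or without competitor at 10 µM final. Bound ligand separated by centrifugation, counted as cpm. Control had DMSO and no competitor. Mean cpm ± SEM.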
# Rattus norvegicus [3] = assay: Reduction of the systolic blood pressure in hypertensive Sprague-Dawley rat at 3 mg/kg, ip; format: functional, organism-based; design: dose 3 mg/kg; settings: Artery
# Method in brief: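 Male rats (230-250 g) made hypertensive with DOCA 10 mg/kg sc daily plus 8% NaCl diet for 3-4 weeks. Single ip dose of 3 mg/kg in 0.1 mL DMSO, n = 6 per group. Systolic BP measured by tail-cuff in conscious rats 24 h before and 2 h after dosing. Normotensive and hypertensive DMSO controls included. Mean ± SE, ANOVA/LSD.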
Structure (SMILES),Activity (Rattus norvegicus [1]),Activity [2],Activity (Rattus norvegicus [3])
CCCCc1nc(Cl)c(CO)n1Cc1ccc(-c2ccccc2-c2nnn[nH]2)cc1,Active,Active,Active
O=c1[nH]c2ccccc2c(=O)n1Cc1ccc(-c2ccccc2-c2nn[nH]n2)cc1,Active,Active,Active
CSc1nc2ccccc2c(=O)n1Cc1ccc(-c2ccccc2-c2nn[nH]n2)cc1,Active,Active,Active
Oc1nc(SCc2ccc(-c3ccccc3-c3nn[nH]n3)cc2)nc2ccccc12,–,inactive,–
CSc1nc2ccccc2c(=O)n1Cc1ccc(-c2ccccc2C(=O)O)cc1,Active,Active,Active
